Calls of active or inactive are those of the source. The calls are words filed in the database; no cut-off is given here.
Tests used:
[1] = molecular target: T1, Cannabinoid receptor 1 (Rattus norvegicus, UniProt P20272); experiment: Displacement of [3H]CP-55,940 from CB1 receptor in rat brain membranes by scintillation counting method; type: cell membranes, Membrane
Summary of the method: (§1)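 Competition binding against [3H]CP-55,940. Membranes from rat brain (CB1) or from HEK293 cells expressing mouse or human CB2. IC50 from nonlinear regression, converted to Ki. Each experiment run in triplicate; Ki is the mean of three independent experiments.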

[2] = molecular target: Cannabinoid receptor 2 (Homo sapiens, UniProt P34972); experiment: Displacement of [3H]CP-55,940 from human CB2 receptor expressed in HEK293 cells by scintillation counting method; type: cell-based; summary of the method: as §1
[3] = molecular target: Cannabinoid receptor 2 (Mus musculus, UniProt P47936); experiment: Displacement of [3H]CP-55,940 from mouse CB2 receptor expressed in HEK293 cells by scintillation counting method; type: cell-based; summary of the method: as §1
[4] = Metabolic stability in mouse plasma assessed as esterase-mediated compound hydrolysis by measuring compound half life by HPLC analysis; type: ADME
Summary of the method: (§2)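 Compounds at 200 μM in mouse plasma, 37 °C, shaken at 100 rpm. Samples taken over time, diluted 1:4 in acetonitrile and centrifuged. Supernatant analysed by C18 reverse-phase HPLC with an acetonitrile/acidified water gradient and UV detection (204 and 230 nm). Half-life from exponential decay fit.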

[5] = molecular target: T1, Cannabinoid receptor 1; experiment: Agonist activity at CB1 receptor in rat brain membranes assessed as reduction in forskolin-stimulated cAMP level measured from 3 data points after 30 mins; type: functional, cell membranes, Membrane
[6] = molecular target: T1, Cannabinoid receptor 1; experiment: Agonist activity at CB1 receptor in rat brain membranes assessed as reduction in forskolin-stimulated cAMP level measured from 8 data points after 30 mins; type: functional, cell membranes, Membrane
[7] = system: Rattus norvegicus; experiment: Hypothermic activity in sc dosed Sprague-Dawley rat assessed as reduction in body temperature at 0.03 mg/kg, sc measured after 3 hrs post dose relative to baseline; type: functional, organism-based
[8] = system: Rattus norvegicus; experiment: Hypothermic activity in sc dosed Sprague-Dawley rat measured over 6 hrs post dose; type: functional
[9] = molecular target: Cannabinoid receptor 1 (Rattus norvegicus) (UniProt P20272); experiment: Agonist activity at CB1 receptor in rat brain membranes assessed as reduction in forskolin-stimulated cAMP level after 30 mins relative to CP-55,940; type: functional, cell membranes; conditions: Membrane
[10] = system: Rattus norvegicus; experiment: Hypothermic activity in sc dosed Sprague-Dawley rat assessed as reduction in body temperature at 0.03 mg/kg, sc measured after 6 hrs post dose relative to baseline; type: functional, organism-based
[11] = system: Rattus norvegicus; experiment: Hypothermic activity in sc dosed Sprague-Dawley rat assessed as reduction in body temperature at 0.1 mg/kg, sc measured over 6 hrs post dose relative to baseline; type: functional, organism-based
[12] = system: Rattus norvegicus; experiment: Hypothermic activity in sc dosed Sprague-Dawley rat assessed as reduction in body temperature at 0.3 mg/kg, sc measured after 12 hrs post dose relative to baseline; type: functional, organism-based
[13] = Metabolic stability in mouse plasma assessed as esterase-mediated compound hydrolysis measured within 5 hrs by HPLC analysis; type: ADME; summary of the method: as §2

Cannabinoid receptor 2 (Homo sapiens, UniProt P34972), sequence (P34972 whole entry): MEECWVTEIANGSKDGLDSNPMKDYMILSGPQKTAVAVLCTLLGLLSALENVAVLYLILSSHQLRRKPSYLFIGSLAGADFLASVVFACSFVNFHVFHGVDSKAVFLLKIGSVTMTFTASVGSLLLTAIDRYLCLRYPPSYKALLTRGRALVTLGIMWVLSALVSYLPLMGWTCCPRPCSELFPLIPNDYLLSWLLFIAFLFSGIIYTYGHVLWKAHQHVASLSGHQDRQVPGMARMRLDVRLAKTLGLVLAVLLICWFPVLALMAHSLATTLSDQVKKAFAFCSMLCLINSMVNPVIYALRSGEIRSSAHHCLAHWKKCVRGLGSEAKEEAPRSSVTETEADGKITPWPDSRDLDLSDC
T1 sequence (P20272 whole entry): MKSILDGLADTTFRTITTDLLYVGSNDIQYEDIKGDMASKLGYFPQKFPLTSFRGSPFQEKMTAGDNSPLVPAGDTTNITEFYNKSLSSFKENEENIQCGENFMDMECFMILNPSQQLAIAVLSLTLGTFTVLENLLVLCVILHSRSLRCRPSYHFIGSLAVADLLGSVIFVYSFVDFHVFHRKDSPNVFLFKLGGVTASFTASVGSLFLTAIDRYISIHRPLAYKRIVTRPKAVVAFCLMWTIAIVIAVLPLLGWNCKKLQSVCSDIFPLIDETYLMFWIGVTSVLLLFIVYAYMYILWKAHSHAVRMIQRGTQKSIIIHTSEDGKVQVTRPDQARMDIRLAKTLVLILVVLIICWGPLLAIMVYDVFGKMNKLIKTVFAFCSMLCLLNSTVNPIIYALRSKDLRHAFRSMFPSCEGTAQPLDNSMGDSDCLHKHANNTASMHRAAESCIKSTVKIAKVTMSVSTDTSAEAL
Cannabinoid receptor 2 (Mus musculus, UniProt P47936), sequence (P47936 whole entry): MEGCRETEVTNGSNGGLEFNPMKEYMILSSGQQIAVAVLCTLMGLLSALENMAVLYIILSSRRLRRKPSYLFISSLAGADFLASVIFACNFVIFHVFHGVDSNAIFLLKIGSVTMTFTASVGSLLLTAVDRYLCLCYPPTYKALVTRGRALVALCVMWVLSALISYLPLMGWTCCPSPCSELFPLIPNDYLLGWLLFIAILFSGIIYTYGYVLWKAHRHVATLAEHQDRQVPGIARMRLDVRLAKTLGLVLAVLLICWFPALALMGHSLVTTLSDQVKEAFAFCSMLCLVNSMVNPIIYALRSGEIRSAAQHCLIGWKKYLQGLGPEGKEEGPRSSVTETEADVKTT
Cannabinoid receptor 1 (Rattus norvegicus), sequence (P20272 whole entry): as the sequence (P20272 whole entry) above

| Compound | Ki [2] | Ki [3] | t1/2 [4] | EC50 [5] | also measured |
| --- | --- | --- | --- | --- | --- |
| CC1=CC[C@@H]2[C@@H](C1)c1c(O)cc(C(C)(C)C(=O)OCCCCCBr)cc1OC2(C)C | 0.6 nM | 1.1 nM | – | – | Ki [1]: 1.2 nM |
| CC1=CC[C@@H]2[C@@H](C1)c1c(O)cc(C(C)(C)C(=O)OCCCn3ccnc3)cc1OC2(C)C | 1.3 nM | 2.1 nM | 271 min | 1 to 10 nM | – |
| CC1=CC[C@@H]2[C@@H](C1)c1c(O)cc(CC(=O)OCCCCC#N)cc1OC2(C)C | – | – | 3.2 min | 10 to 100 nM | – |
| CCCCOC(=O)C1(c2cc(O)c3c(c2)OC(C)(C)[C@@H]2CC=C(C)C[C@@H]32)CCC1 | – | – | 36.3 min | < 1 nM | – |
| COC(=O)C(C)(C)c1cc(O)c2c(c1)OC(C)(C)[C@@H]1CC=C(C)C[C@@H]21 | 34.5 nM | 36.9 nM | – | – | – |
| CC1=CC[C@@H]2[C@@H](C1)c1c(O)cc(C3(C(=O)OCCCCC#N)CCC3)cc1OC2(C)C | – | – | 115 min | 1 to 10 nM | – |
| CCOC(=O)C(C)(C)c1cc(O)c2c(c1)OC(C)(C)[C@@H]1CC=C(C)C[C@@H]21 | – | – | – | 1 to 10 nM | – |
| CC1=CC[C@@H]2[C@@H](C1)c1c(O)cc(C3(C(=O)OCCCCBr)CCC3)cc1OC2(C)C | – | – | 47.9 min | – | – |
| CC1=CC[C@@H]2[C@@H](C1)c1c(O)cc(C(C)(C)C(=O)OCCCC#N)cc1OC2(C)C | – | 0.8 nM | 46.5 min | < 1 nM | EC50 [6]: 0.9 nM; deltaT [7]: 2 °C; Activity [8]: Dose-dependent effect; ED50 [8]: 0.034 mg/kg; Emax [9]: 89%; Activity [10]: inactive; deltaT [11]: < 4.5 °C |
| CC1=CC[C@@H]2[C@@H](C1)c1c(O)cc(C(C)(C)C(=O)OCCCBr)cc1OC2(C)C | 0.7 nM | – | – | – | – |
| CC1=CC[C@@H]2[C@@H](C1)c1c(O)cc(C(C)(C)C(=O)OCCCCC#N)cc1OC2(C)C | 0.9 nM | 0.1 nM | 40.4 min | 1 to 10 nM | – |
| CC1=CC[C@@H]2[C@@H](C1)c1c(O)cc(C(C)(C)C(=O)OCCCCBr)cc1OC2(C)C | 0.8 nM | 0.9 nM | 12.9 min | – | Ki [1]: 1.2 nM |
| CCCCOC(=O)C(C)(C)c1cc(O)c2c(c1)OC(C)(C)[C@@H]1CC=C(C)C[C@@H]21 | – | – | 12.4 min | < 1 nM | ED50 [8]: 0.37 mg/kg; Activity [12]: Active |
| CC1=CC[C@@H]2[C@@H](C1)c1c(O)cc(CC(=O)OCCCCBr)cc1OC2(C)C | – | – | 1.7 min | – | – |
| CC1=CC[C@@H]2[C@@H](C1)c1c(O)cc(C(C)(C)C(=O)OCCCCn3ccnc3)cc1OC2(C)C | 7.7 nM | 8.2 nM | 392 min | – | – |
| CCCSC(=O)C(C)(C)c1cc(O)c2c(c1)OC(C)(C)[C@@H]1CC=C(C)C[C@@H]21 | 0.7 nM | 0.8 nM | 312 min | – | Ki [1]: 0.5 nM |
| CC1=CC[C@@H]2[C@@H](C1)c1c(O)cc(C(C)(C)CO)cc1OC2(C)C | > 10000 nM | > 10000 nM | – | – | – |
| CCCCOC(=O)Cc1cc(O)c2c(c1)OC(C)(C)[C@@H]1CC=C(C)C[C@@H]21 | – | – | 0.7 min | – | – |
| CCCCC(=O)OCC(C)(C)c1cc(O)c2c(c1)OC(C)(C)[C@@H]1CC=C(C)C[C@@H]21 | 1 nM | 1.2 nM | 9.5 min | – | Ki [1]: 0.5 nM |
| CCCCCNC(=O)C(C)(C)c1cc(O)c2c(c1)OC(C)(C)[C@@H]1CC=C(C)C[C@@H]21 | – | – | – | 1 to 10 nM | Stability [13]: Stable |
| CC1=CC[C@@H]2[C@@H](C1)c1c(O)cc(C(C)(C)C(=O)OCCBr)cc1OC2(C)C | 2.9 nM | – | – | – | Ki [1]: 7.7 nM |
